Activity calls are given as the source filed them. The rule behind the calls is not given here.
Assays:
HT-29 [1] = assay: Cytotoxicity against human HT-29 cells after 3 days by [3H]thymidine incorporation assay; type: functional, cell-based
Outline: (§1)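 Cells kept in DMEM with 10% FBS at 37 °C, 5% CO2, then plated at 20,000 cells/well. Exposed to a range of concentrations for 3 days at 37 °C, final DMSO 0.1% or less, with DMSO controls. IC50 reported.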

Caco-2 = assay: Cytotoxicity against human Caco-2 cells after 3 days by [3H]thymidine incorporation assay; type: functional, cell-based; outline: as §1
HT-29 [2] = assay: Reduction of proliferating cell nuclear antigen level in human HT-29 cells by immunohistochemistry analysis; type: functional, cell-based
Outline: (§2)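 Paraffin sections of xenograft tumors, 4 μm thick, incubated overnight with anti-PCNA (1:1000) or anti-p27 (1:50), then biotinylated secondary, avidin-biotin peroxidase and diaminobenzidine, with hematoxylin counterstain. Five random fields per slide were imaged at 400×. PCNA was reported as labeling index (positive cells/total ×100, averaged per tumor); p27 as integrated optical density averaged per tumor and per group; ± SE.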

Mus musculus = assay: Toxicity in SCID mouse assessed as effect on body weight at 10 mg/kg, ip qd for 3 weeks (reference value: 20.4 +/- 0.4 g); type: organism-based; set-up: dose 10 mg/kg, route intraperitoneal; conditions: in vivo, 504 h
HT-29 [3] = assay: Antitumor activity against human HT-29 cells xenografted in SCID mouse assessed as reduction tumor weight at 10 mg/kg, ip qd for 3 weeks (reference value: 0.72 +/- 0.1 g); type: functional; conditions: route intraperitoneal
HT-29 [4] = assay: Up-regulation of p27 expression level in human HT-29 cells by Western blotting; type: functional, cell-based
Outline: (§3)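 Xenograft tumors from treated SCID mice were homogenized in lysis buffer and pooled by group. Primary antibodies (PCNA or p27) were applied overnight at 4 °C, followed by HRP secondary for 1 h. Bands detected by chemiluminescence, with β-actin as loading control.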

Serum = assay: Drug level in SCID mouse serum at 10 mg/kg, ip by GC-MS analysis; type: ADME, organism-based; set-up: dose 10 mg/kg, route intraperitoneal; conditions: in vivo
Outline: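 Blood taken at autopsy from xenografted SCID mice after 3 weeks of daily i.p. dosing at 10 mg/kg. Serum (50 μL) was incubated with 1 M sodium acetate pH 5 for 60 min at 37 °C, extracted 3× with ethyl acetate, dried and redissolved. Analysed by GC-MS on a DB-5 column, with quantification against external-standard calibration curves at m/z 255, 298 or 270. Values given as mean ± std.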

HT-29 [5] = assay: Induction of apoptosis in human HT-29 cells assessed as caspase3 activity; type: functional, cell-based
HT-29 [6] = assay: Antitumor activity against human HT-29 cells xenografted in SCID mouse assessed as reduction tumor volume at 10 mg/kg, ip qd for 3 weeks (reference value: 1087 +/- 138.9 mm'3); type: functional; conditions: route intraperitoneal
HT-29 [7] = assay: Induction of apoptosis in human HT-29 cells assessed as PARP cleavage; type: functional, cell-based
HT-29 [8] = assay: Up-regulation of p27 expression level in human HT-29 cells by immunohistochemistry analysis; type: functional, cell-based; outline: as §2
HT-29 [9] = assay: Reduction of proliferating cell nuclear antigen level in human HT-29 cells by Western blotting; type: functional, cell-based; outline: as §3

Structure (SMILES): COc1cc(/C=C/c2ccc(O)cc2)cc(OC)c1 [PTEROSTILBENE]
- IC50 (HT-29 [1]): 23.8 µM
- IC50 (Caco-2): 14.5 µM

Structure (SMILES): COc1ccc(/C=C/c2cc(OC)cc(OC)c2)cc1 [TRISMETHOXYRESVERATROL]
- Activity (HT-29 [2]): Active
- Activity (Mus musculus): 19.5 g
- Activity (HT-29 [3]): 0.57 g
- Activity (HT-29 [4]): Active
- IC50 (HT-29 [1]): 16.1 µM
- Drug uptake (Serum): 69.9 ng/mL
- IC50 (Caco-2): 12 µM
- Activity (HT-29 [5]): inactive
- Activity (HT-29 [6]): 590.3 mm3
- Activity (HT-29 [7]): inactive
- Activity (HT-29 [8]): Active
- Activity (HT-29 [9]): Active

Structure (SMILES): COc1cc(/C=C/c2ccc(S)cc2)cc(OC)c1
- IC50 (HT-29 [1]): > 10 µM
- IC50 (Caco-2): > 10 µM

Structure (SMILES): COc1cc(/C=C/c2ccc(N)cc2)cc(OC)c1
- Drug uptake (Serum): 99 ng/mL

Structure (SMILES): COc1ccc(/C=C\c2cc(O)cc(O)c2)cc1
- IC50 (HT-29 [1]): > 30 µM
- IC50 (Caco-2): > 30 µM

Structure (SMILES): COc1cc(/C=C/c2ccc(OC3OC(CO)C(O)C(O)C3O)cc2)cc(OC)c1 (stereo not drawn)
- IC50 (HT-29 [1]): > 10 µM
- IC50 (Caco-2): > 10 µM

Structure (SMILES): COc1cc(O)cc(/C=C/c2ccc(O)cc2)c1
- IC50 (HT-29 [1]): 33.5 µM
- IC50 (Caco-2): 19.2 µM

Structure (SMILES): COC(=O)c1ccc(/C=C/c2cc(OC)cc(OC)c2)cc1
- Drug uptake (Serum): 54.6 ng/mL

Structure (SMILES): COC(=O)c1ccc(/C=C\c2cc(OC)cc(OC)c2)cc1
- Drug uptake (Serum): 18.8 ng/mL

Structure (SMILES): COc1ccc(/C=C/c2cc(O)cc(O)c2)cc1 [RESVERATROL 4'-METHYL ETHER]
- IC50 (HT-29 [1]): 24.5 µM
- IC50 (Caco-2): > 30 µM

Structure (SMILES): COc1cc(/C=C/c2ccc(F)cc2)cc(OC)c1
- IC50 (HT-29 [1]): > 10 µM
- IC50 (Caco-2): > 10 µM

Structure (SMILES): COc1cc(/C=C\c2ccc(F)cc2)cc(OC)c1
- IC50 (HT-29 [1]): > 10 µM
- IC50 (Caco-2): > 10 µM

Structure (SMILES): COc1cc(/C=C\c2ccc(N)cc2)cc(OC)c1
- Drug uptake (Serum): 109.1 ng/mL

Structure (SMILES): COc1ccc(/C=C\c2cc(OC)cc(OC)c2)cc1 [8Z-3,4',5-TRIMETHOXYSTILBENE]
- Activity (Mus musculus): 19.8 g
- Activity (HT-29 [3]): 0.61 g
- IC50 (HT-29 [1]): 0.04 µM
- Drug uptake (Serum): 15.5 ng/mL
- IC50 (Caco-2): 0.08 µM
- Activity (HT-29 [6]): 1023.6 mm3

— ChEMBL document CHEMBL1240469, “In vitro and in vivo studies on stilbene analogs as potential treatment agents for colon cancer” (Eur J Med Chem, 2010)
